Data: ChEMBL document CHEMBL1909621, “Synthesis and biological evaluation of novel nitrogen- and sulfur-containing hetero-1,4-naphthoquinones as potent antifungal and antibacterial agents” (2011)
≈ marks a conversion by molar mass, not a printed value. Calls of active or inactive are those of the source. No cut-off for these calls is given here.

Key:
Type in all cases: functional
Aspergillus niger [1] = experiment: Antifungal activity against Aspergillus niger F-1119 at 0.1% after 48 to 72 hrs by diffusion technique
Procedure, shortened: (§1)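 Fungi. Disk diffusion: 10⁹ spores (cells)/1 mL inoculum. Incubated 48–72 h at 28–30 °C. Zone around disk measured, with a nystatin control disk. Serial dilution: compounds dissolved in DMSO and diluted into wort agar, then inoculated. Incubated at 30 °C for 24–72 h. MIC recorded.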

Mycobacterium [2] = experiment: Antibacterial activity against Mycobacterium luteum b-917 at 0.5% after 24 hrs by diffusion technique
Mycobacterium [3] = experiment: Antibacterial activity against Mycobacterium luteum b-917 at 0.1% after 24 hrs by diffusion technique
Yamadazyma tenuis [4] = experiment: Antifungal activity against Candida tenuis VKM Y-70 at 0.1% after 48 to 72 hrs by diffusion technique; procedure, shortened: as §1
Staphylococcus aureus [5] = experiment: Antibacterial activity against Staphylococcus aureus 209-P after 24 to 72 hrs by serial dilution technique
Escherichia coli [6] = experiment: Antibacterial activity against Escherichia coli B-906 after 24 to 72 hrs by serial dilution technique
Escherichia coli [7] = experiment: Antibacterial activity against Escherichia coli B-906 at 0.5% after 24 hrs by diffusion technique
Mycobacterium [8] = experiment: Antibacterial activity against Mycobacterium luteum b-917 after 24 to 72 hrs by serial dilution technique
Escherichia coli [9] = experiment: Antibacterial activity against Escherichia coli B-906 at 0.1% after 24 hrs by diffusion technique
Yamadazyma tenuis [10] = experiment: Antifungal activity against Candida tenuis VKM Y-70 at 0.5% after 48 to 72 hrs by diffusion technique; procedure, shortened: as §1
Staphylococcus aureus [11] = experiment: Antibacterial activity against Staphylococcus aureus 209-P at 0.5% after 24 hrs by diffusion technique
Aspergillus niger [12] = experiment: Antifungal activity against Aspergillus niger F-1119 after 24 to 72 hrs by serial dilution technique; procedure, shortened: as §1
Aspergillus niger [13] = experiment: Antifungal activity against Aspergillus niger F-1119 at 0.5% after 48 to 72 hrs by diffusion technique; procedure, shortened: as §1
Staphylococcus aureus [14] = experiment: Antibacterial activity against Staphylococcus aureus 209-P at 0.1% after 24 hrs by diffusion technique
Yamadazyma tenuis [15] = experiment: Antifungal activity against Candida tenuis VKM Y-70 after 24 to 72 hrs by serial dilution technique; procedure, shortened: as §1

Molecule	diameter of the inhibition zone (DIZ) (Aspergillus niger [1]) [mm]	diameter of the inhibition zone (DIZ) (Mycobacterium [2]) [mm]	diameter of the inhibition zone (DIZ) (Mycobacterium [3]) [mm]	diameter of the inhibition zone (DIZ) (Yamadazyma tenuis [4]) [mm]	inhibition (Staphylococcus aureus [5])	inhibition (Escherichia coli [6])	diameter of the inhibition zone (DIZ) (Escherichia coli [7]) [mm]	inhibition (Mycobacterium [8])	diameter of the inhibition zone (DIZ) (Escherichia coli [9]) [mm]	diameter of the inhibition zone (DIZ) (Yamadazyma tenuis [10]) [mm]	diameter of the inhibition zone (DIZ) (Staphylococcus aureus [11]) [mm]	inhibition (Aspergillus niger [12])	diameter of the inhibition zone (DIZ) (Aspergillus niger [13]) [mm]	diameter of the inhibition zone (DIZ) (Staphylococcus aureus [14]) [mm]	MIC (Yamadazyma tenuis [15]) [µg/mL]	MIC (Aspergillus niger [12]) [µg/mL]	MIC (Mycobacterium [8]) [µg/mL]	MIC (Staphylococcus aureus [5]) [µg/mL]	inhibition zone (IZ) (Yamadazyma tenuis [4]) [mm]	inhibition (Yamadazyma tenuis [15])
O=C1C2=C(SCCSCCSC3=C(SCCSCCS2)C(=O)c2ccccc2C3=O)C(=O)c2ccccc21	0	0	0	0	inactive	inactive	0	inactive	0	0	0	inactive	0	0	31.2 (≈ 50.6 µM)					
O=C1C(SCc2ccco2)=C(SCc2ccco2)C(=O)c2ccccc21	8	10.4	7.7	0	inactive	inactive	0		0	0	7		10	0	15.6 (≈ 40.8 µM)	62.5 (≈ 163 µM)				
O=C1CCSC2=C(SCCC(=O)OCC3(CO1)COC(=O)CCSC1=C(SCCC(=O)OC3)C(=O)c3ccccc3C1=O)C(=O)c1ccccc1C2=O	0	0	0	0	inactive	inactive	0	inactive	0	0	0	inactive	0	0	15.6 (≈ 19.6 µM)					
O=C1C(SCc2ccc(Cl)cc2)=C(SCc2ccc(Cl)cc2)C(=O)c2ccccc21	0	0	0	0	inactive	inactive	0		0	7.4	0		0	0	15.6 (≈ 33.1 µM)	31.2 (≈ 66.2 µM)	125 (≈ 265 µM)			
O=C1C(Sc2ncccn2)=C(Sc2ncccn2)C(=O)c2ccccc21	7	11.7	6.7	6			0		0	7	9		9	6	125 (≈ 330 µM)	500 (≈ 1320 µM)	500 (≈ 1320 µM)	62.5 (≈ 165 µM)		
O=C1C(Cl)=C(SCc2ccc(Cl)cc2)C(=O)c2ccccc21	0	0	0	10	inactive	inactive	0		0	14	7		7	0	15.6 (≈ 44.7 µM)	15.6 (≈ 44.7 µM)	500 (≈ 1430 µM)			
CCOC1=C(SCCCCO)C(=O)c2ccccc2C1=O	0	25.4	14.7	8.4		inactive	0		0	14.7	19.4		10	12	15.6 (≈ 50.9 µM)	31.2 (≈ 102 µM)	31.2 (≈ 102 µM)	250 (≈ 816 µM)		
Cc1cc(C)c(CSC2=C(SCc3c(C)cc(C)cc3C)C(=O)c3ccccc3C2=O)c(C)c1	0	0	0	0	inactive	inactive	0	inactive	0	0	0	inactive	0	0	125 (≈ 257 µM)					
NYSTATIN																			19	
O=C1C(Sc2nc3ccc([N+](=O)[O-])cc3s2)=C(Sc2nc3ccc([N+](=O)[O-])cc3s2)C(=O)c2ccccc21	8	11.7	0	15	inactive	inactive	0		0	24	8		15	0	15.6 (≈ 27 µM)	31.2 (≈ 53.9 µM)	125 (≈ 216 µM)			
CN[C@H](CC(C)C)C(=O)N[C@H]1C(=O)N[C@@H](CC(N)=O)C(=O)N[C@H]2C(=O)N[C@H]3C(=O)N[C@H](C(=O)N[C@H](C(=O)O)c4cc(O)cc(O)c4-c4cc3ccc4O)[C@H](O)c3ccc(c(Cl)c3)Oc3cc2cc(c3O[C@@H]2O[C@H](CO)[C@@H](O)[C@H](O)[C@H]2O[C@H]2C[C@](C)(N)[C@H](O)[C@H](C)O2)Oc2ccc(cc2Cl)[C@H]1O [VANCOMYCIN]			18						14					15						
O=C1C(SCCCCO)=C(SCCCCO)C(=O)c2ccccc21	0	31	22	0		inactive	0		0	8	26		6	18	7.8 (≈ 21.3 µM)	31.2 (≈ 85.1 µM)	15.6 (≈ 42.6 µM)	15.6 (≈ 42.6 µM)		
CCOC1=C(SCc2c(C)cc(C)cc2C)C(=O)c2ccccc2C1=O	0	0	0	0	inactive	inactive	0	inactive	0	0	0	inactive	0	0	62.5 (≈ 171 µM)					
O=C1C(Cl)=C(SCCCCCCCCCO)C(=O)c2ccccc21	0	0	0	0	inactive	inactive	0	inactive	0	0	0	inactive	0	0	31.2 (≈ 85 µM)					
O=C1C(SCCCCCCCCCO)=C(SCCCCCCCCCO)C(=O)c2ccccc21	0	0	0	0		inactive	0		0	0	0	inactive	6	0				250 (≈ 493 µM)		inactive
